Assay [1] has as its system L1210. Nature of the assay: Tested for in vivo weight change against murine L1210 leukemia at the dose of 4.0 mg/kg per injection in experiment 1. Type of assay: functional, organism-based. As to conditions: Mus musculus. In a few lines:
(§1)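 Leukemia life-span assays used CD2F1 (Balb/c × DBA/2F1) mice weighing 18–22 g. Cells were inoculated IP on day 0, and compounds in 0.9% saline were given IP, dosed by average cage weight. Weight change is the difference in mean group weight between the last and first treatment days.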

Assay [2] concerns Mus musculus. Nature of the assay: Tested for the ratio of number of survivors / total number after 60 days at the dose of 5.0 mg/kg per injection against murine P388 Pt-resistant leukemia. Type of assay: functional, organism-based. An outline of the steps: (§2)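 CD2F1 (Balb/c × DBA/2F1) mice, 18–22 g, randomized and inoculated IP with counted leukemia cells on day 0, then re-randomized. Three IP treatments, dissolved in 0.9% saline and dosed on average cage weight, with dose in mg/kg per injection across a full toxic-to-ineffective range. Median life span and %T/C were recorded. Survivors at 60 days were counted as cured and excluded from %T/C.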

Assay [3] concerns Mus musculus. The assay can be described thus: Tested for in vivo weight change against murine B16 melanoma at the dose of 9.0 mg/kg per injection. Type of assay: functional, organism-based. An outline of the steps:
(§3)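 B6C3F1 (C57BL/6 × C3HF1) mice weighing 18–22 g received trocar tumor fragments SC on day 0. Compounds in 0.9% saline were given IP on a three-injection schedule, dosed by average cage weight. Weight change is the maximum treatment-related weight loss during the growth-delay assay.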

For assay [4], the system named is L1210. Nature of the assay: Tested for the ratio of number of survivors / total number after 60 days at the dose of 6.0 mg/kg per injection against murine leukemia L1210 experiment 1. Type of assay: functional, organism-based. Conditions: Mus musculus. In a few lines: as §2
Assay [5] concerns L1210. Nature of the assay: Tested for the ratio of number of survivors / total number after 60 days at the dose of 10 mg/kg per injection against murine L1210 Pt-resistant leukemia in experiment 2. Type of assay: functional, organism-based. Conditions: Mus musculus. An outline of the steps: as §2
Assay [6] concerns L1210. Nature of the assay: Tested for the ratio of treated and control against solid tumor murine L1210 Pt-resistant leukemia 5.0 mg/kg per injection in experiment 2; T/C. Type of assay: functional, organism-based. Conditions: Mus musculus. In a few lines: (§4)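 Murine leukemia life span assay in CD2F1 (Balb/c × DBA/2F1) mice, 18–22 g, randomized, with IP tumor cell inoculation on day 0. Depending on the model, the inoculum was 1 × 10^4 cells with IP dosing on days 3, 7 and 11, or 1 × 10^6 cells with IP dosing on days 1, 5 and 9. Drug was given in 0.9% saline, mg/kg per injection, by average cage weight. Read-outs were median day of death and %T/C. Mice alive 60 days after treatment counted as cured and were excluded.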

The test system of assay [7] is Mus musculus. Nature of the assay: Tested for the ratio of treated and control against solid tumor murine P388 Pt-resistant leukemia 5.0 mg/kg per injection; T/C. Type of assay: functional, organism-based. An outline of the steps:
as §4

Assay [8] relates to Mus musculus. Nature of the assay: Tested for the ratio of treated and control tumor to reach 750 mg against murine solid tumor M5076 sarcoma 9.0 mg/kg per injection. Type of assay: functional, organism-based. In a few lines: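 Solid tumor growth delay assay; B16 melanoma and M5076 sarcoma were run in B6C3F1 (C57BL/6 × C3HF1) mice of 18–22 g. Tumor fragments were implanted SC on day 0, then drug in 0.9% saline was given IP on days 1, 5, 9 or days 3, 7, 11, mg/kg per injection. T − C is the difference in days for treated and control tumors to reach 750 mg. Net log cell kill is tumor burden reduction during therapy. Cured mice were excluded.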

The test system of assay [9] is L1210. The assay can be described thus: Tested for the ratio of number of survivors / total number after 60 days at the dose of 4.0 mg/kg per injection against murine L1210 Pt-resistant leukemia in experiment 1. Type of assay: functional, organism-based. As to conditions: Mus musculus. An outline of the steps: as §2
Assay [10] relates to L1210. Nature of the assay: Tested for the ratio of number of survivors / total number after 60 days at the dose of 4.0 mg/kg per injection against murine leukemia L1210 experiment 1. Type of assay: functional, organism-based. Conditions: Mus musculus. In a few lines:
as §2

Assay [11] deals with Mus musculus. The assay can be described thus: Tested for median life span against solid tumor P388 leukemia at 5.0 mg/kg per injection; T/C. Type of assay: functional, organism-based. An outline of the steps:
as §4

The subject of assay [12] is L1210. Nature of the assay: Tested for median life span against solid tumor L1210 Pt-resistant leukemia at 6.0 mg/kg per injection. Type of assay: functional, organism-based. Conditions: Mus musculus. An outline of the steps:
(§5)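 CD2F1 mice weighing 18–22 g were inoculated IP with leukemia cells on day 0. Compounds in 0.9% saline were given IP in three injections, dosed by average cage weight, over a dose range from toxic to ineffective. Median life span was recorded, with cause of death assessed at necropsy and 60-day survivors counted as cured.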

Assay [13] deals with M5076 sarcoma (Mus musculus). Nature of the assay: Tested for the ratio of treated and control tumor to reach 750 mg against murine solid tumor M5076 sarcoma 4.0 mg/kg per injection.
Assay [14] deals with L1210. Nature of the assay: Tested for median life span against solid tumor L1210 Pt-resistant leukemia at 10 mg/kg per injection in experiment 2. Type of assay: functional, organism-based. Conditions: Mus musculus. In a few lines:
as §5

The subject of assay [15] is Mus musculus. The assay can be described thus: Tested for the ratio of treated and control against solid tumor murine P388 Pt-resistant leukemia 10 mg/kg per injection; T/C. Type of assay: functional, organism-based. In a few lines: as §4
The test system of assay [16] is Mus musculus. The assay can be described thus: Tested for median life span against solid tumor P388 Pt-resistant leukemia at 10 mg/kg per injection. Type of assay: functional, organism-based. An outline of the steps:
as §5

Assay [17] deals with Mus musculus. The assay can be described thus: Tested for the ratio of number of survivors / total number after 60 days at the dose of 10 mg/kg per injection against murine leukemia P388. Type of assay: functional, organism-based. In a few lines:
as §2

Assay [18] relates to Mus musculus. The assay can be described thus: Tested for median life span against solid tumor P388 leukemia at 10 mg/kg per injection. Type of assay: functional, organism-based. An outline of the steps: as §4
Assay [19] relates to Mus musculus. The assay can be described thus: Tested for the ratio of number of survivors / total number after 60 days at the dose of 3.7 mg/kg per injection against murine P388 Pt-resistant leukemia. Type of assay: functional, organism-based. In a few lines: as §2
The test system of assay [20] is L1210. Nature of the assay: Tested for in vivo weight change against murine L1210 Pt-resistant leukemia at the dose of 1.5 mg/kg per injection in experiment 1. Type of assay: functional, organism-based. As to conditions: Mus musculus. In a few lines:
as §1

In assay [21] the test system is L1210. The assay can be described thus: Tested for median life span against solid tumor L1210 Pt-resistant leukemia at 1.6 mg/kg per injection in experiment 2. Type of assay: functional, organism-based. Conditions: Mus musculus. In a few lines: as §5
The subject of assay [22] is L1210. Nature of the assay: Tested for the ratio of number of survivors / total number after 60 days at the dose of 1.6 mg/kg per injection against murine leukemia L1210 experiment 2. Type of assay: functional, organism-based. Conditions: Mus musculus. In a few lines:
as §2

Assay [23] has as its system Mus musculus. Nature of the assay: Tested for the ratio of treated and control tumor to reach 750 mg against murine solid tumor colon carcinoma 2.5 mg/kg per injection. Type of assay: functional, organism-based.
For assay [24], the system named is L1210. The assay can be described thus: Tested for the ratio of number of survivors / total number after 60 days at the dose of 3.0 mg/kg per injection against murine L1210 Pt-resistant leukemia in experiment 1. Type of assay: functional, organism-based. As to conditions: Mus musculus. In a few lines: as §2
In assay [25] the test system is L1210. Nature of the assay: Tested for in vivo weight change against murine L1210 leukemia at the dose of 1.6 mg/kg per injection in experiment 2. Conditions: Mus musculus. Type of assay: functional, organism-based. An outline of the steps:
as §1

In assay [26] the test system is L1210. Nature of the assay: Tested for the ratio of treated and control against solid tumor murine L1210 leukemia 1.5 mg/kg per injection in experiment 1; T/C. Type of assay: functional, organism-based. Conditions: Mus musculus. In a few lines:
as §4

In assay [27] the test system is L1210. Nature of the assay: Tested for the ratio of treated and control against solid tumor murine L1210 Pt-resistant leukemia 3.0 mg/kg per injection in experiment 1;T/C. As to conditions: Mus musculus. Type of assay: functional, organism-based. An outline of the steps:
as §4

In assay [28] the test system is Mus musculus. The assay can be described thus: Tested for in vivo weight change against murine P388Pt-resistant leukemia at the dose of 3.7 mg/kg per injection. Type of assay: functional, organism-based. In a few lines:
as §1

Assay [29] deals with Mus musculus. The assay can be described thus: Tested for in vivo weight change against murine B16 melanoma at the dose of 4.0 mg/kg per injection. Type of assay: functional, organism-based. An outline of the steps: as §3
Assay [30] relates to Mus musculus. The assay can be described thus: Tested for in vivo weight change against murine colon carcinoma at the dose of 2.5 mg/kg per injection. Type of assay: functional, organism-based.
For assay [31], the system named is L1210. The assay can be described thus: Tested for in vivo weight change against murine L1210 leukemia at the dose of 1.5 mg/kg per injection in experiment 1. Conditions: Mus musculus. Type of assay: functional, organism-based. In a few lines: as §1
In another assay the test system is Colon carcinoma cell. Nature of the assay: Tested for net cell kill tumor burden reduction during therapy at the dose 2.5 mg/kg in colon carcinoma. Type of assay: functional, organism-based. Set-up: dose 2.5 mg/kg. Conditions: Mus musculus.
Assay [32] has as its system Mus musculus. Nature of the assay: Tested for the ratio of number of survivors / total number after 60 days at the dose of 3.7 mg/kg per injection against murine leukemia P388 experiment 2. Type of assay: functional, organism-based. An outline of the steps:
as §2

The term T/C denotes the result in the treated group divided by that in the control group, in per cent. With CISPLATIN, the Weight change in the assay with L1210 [1] is 1 g; with Mus musculus [3], -4.5 g. Also, the Survivors is 0 with Mus musculus [2]; 1 in the assay on L1210 [4]; 0 with L1210 [5]; 0 in the assay with L1210 [9]; 1 in the assay on L1210 [10]; 3 with Mus musculus [17]. For the same substance, the Ratio with L1210 [6] turned out to be 107%. The T/C was 132% in the assay on Mus musculus [7], 261% in the assay with Mus musculus [11] and 123% in the assay on Mus musculus [15]. Besides, the T-C (in the assay with Mus musculus [8]; in assay [13]) was 15.9 days in each case. For the same substance, the MLS worked out at 12 days with L1210 [12], 12.4 days with L1210 [14], 18 days with Mus musculus [16] and 9.5 days in the assay with Mus musculus [18].
Regarding [Pt(cis-1,4-dach)CL2], the Survivors with Mus musculus [19] and in the assay on Mus musculus [32] was 0 each time. Further, the Weight change in the assay with L1210 [20] is 1.9 g; in the assay on L1210 [25] it was 0.9 g; in the assay with Mus musculus [28], -5.2 g; in the assay on Mus musculus [29], -2.6 g; in the assay with Mus musculus [30], -4.2 g; in the assay with L1210 [31] it was 0.6 g. Also, the MLS with L1210 [21] was determined as 15 days. The 60-day survivors turned out to be 0 with L1210 [22] and 2 in the assay on L1210 [24]. For the same substance, in the assay on Mus musculus [23], the T-C amounted to 3.8 days. Moreover, the Ratio turned out to be 217% in the assay on L1210 [26] and 167% with L1210 [27]. For the same substance, the Log net cell kill in the assay with Colon carcinoma cell was -0.4.
